Reference: ChEMBL document CHEMBL1128369, “Haloanilino derivatives of pyrimidines, purines, and purine nucleoside analogs: synthesis and activity against human cytomegalovirus” (J Med Chem, 1995)

Assays:
HEL [1] = assay: Inhibition of human CMV DNA synthesis in CMV-infected HEL cells.; format: functional, cell-based
Procedure, shortened: (§1)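 Dot-blot hybridization. HEL cells in MEM + 10% FCS infected with HCMV AD169 at about 1 pfu/cell for 60–90 min. Medium replaced by 3-fold drug dilutions (4–6 concentrations, duplicate wells) or DMSO. Incubated 48–96 h at 37 °C, 5% CO2. SDS/pronase lysates spotted on nitrocellulose, hybridized with 32P-labeled cloned viral DNA probe and counted. IC50 is 50% inhibition of viral DNA.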

HEL [2] = assay: Inhibition against DNA of uninfected HEL cells by incorporation of [3H]TdR.; format: functional, cell-based; details: Homo sapiens
Procedure, shortened: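 About 1/3 confluent uninfected HEL monolayers in DMEM + 10% FCS, preincubated 24 h at 37 °C. Serial compound dilutions in DMSO (or DMSO alone) added to duplicate wells with [3H]thymidine 1 μCi/mL for 24 h. Cells lysed with 0.4 M NaOH, then 5% TCA precipitate collected on filters and counted. IC50 is 50% inhibition of incorporation.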

HEL [3] = assay: Inhibitory activity against HCMV DNA synthesis in virus infected cells; format: functional, cell-based; details: Homo sapiens; procedure, shortened: as §1
Nucleic Acid = assay: Inhibitory activity against HCMV DNA polymerase in virus infected cells; format: functional, cell-based, Human betaherpesvirus 5
Procedure, shortened: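 HCMV DNA polymerase partially purified from HEL cells infected with AD169 (MOI 2, 3 days) by phosphocellulose and DEAE-cellulose chromatography. Assay buffer was 40 mM Tris-HCl pH 7.8 with 8 mM MgCl2, 100 mM KCl, 4 mM 2-mercaptoethanol, 0.1 mM dATP/dGTP/dCTP/[3H]dTTP and activated calf thymus DNA. Incubated 60 min at 37 °C; acid-precipitable counts measured. IC50 is the mean of duplicate experiments.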

HEL [4] = assay: Concentration that inhibits HCMV yield by 90% relative to control cultures without drugs; format: functional; details: Homo sapiens
Procedure, shortened: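 HCMV AD169 infected HEL cells in 96-well plates at 0.1 pfu/cell for 30 min, washed twice, then given compound dilutions or DMSO diluent. Incubated 7 days at 37 °C. Cells scraped and sonicated. Progeny titered by end-dilution, in triplicate, 3- or 5-fold serial dilutions on fresh HEL cells, read after 14 days as the highest dilution with enumerable plaques.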

SMILES | IC50 (HEL [1]) [µM] | IC50 (HEL [2]) [µM] | IC50 (HEL [3]) [µM] | IC50 (Nucleic Acid) [µM] | IC90 (HEL [4]) [µM]
OCCOCn1cnc2c(O)nc(Nc3cc(Cl)cc(Cl)c3)nc21 | 15.2 | 14 |  |  | 
Oc1cc(Nc2cc(Cl)cc(Cl)c2)nc(O)n1 | 25 | 100 | 25 | 65 | 69
OCCOCn1cnc2c(Cl)nc(Nc3cc(Cl)cc(Cl)c3)nc21 | 12.5 | 14.4 |  |  | 
Nc1nc(O)cc(Nc2ccc(F)c(F)c2)n1 | 115 | > 200 |  |  | 
Oc1cc(Nc2ccc(Cl)c(F)c2)nc(O)n1 | > 200 | > 200 |  |  | 
Nc1nc(O)cc(Nc2cc(Cl)cc(Cl)c2)n1 | 28 | 95 | 28 | 175 | 91
OC[C@H]1O[C@@H](n2cnc3c(O)nc(Nc4cc(Cl)cc(Cl)c4)nc32)C[C@@H]1O | 15.1 | 13 |  |  | 
OC[C@H]1O[C@@H](n2cnc3c(Cl)nc(Nc4cc(Cl)cc(Cl)c4)nc32)C[C@@H]1O | 7.9 | 3.4 |  |  | 
Nc1nc(Nc2cc(Cl)cc(Cl)c2)nc2c1ncn2[C@H]1C[C@H](O)[C@@H](CO)O1 | 8.6 | 0.5 |  |  | 
Nc1nc(O)cc(Nc2ccc(Cl)c(F)c2)n1 | 70 | 165 |  |  | 
Nc1nc(O)cc(Nc2cc(F)cc(F)c2)n1 | 63 | > 200 |  |  | 
Nc1nc(Nc2cc(Cl)cc(Cl)c2)nc2c1ncn2COC(CO)CO | 47.9 | 5 |  |  | 
Oc1cc(Nc2cc(F)cc(F)c2)nc(O)n1 | > 200 | > 200 |  |  | 
OCC(CO)OCn1cnc2c(O)nc(Nc3cc(Cl)cc(Cl)c3)nc21 | 45 | 41.7 |  |  | 
Nc1nc(O)cc(Nc2ccc(F)c(Cl)c2)n1 | 20 | 110 |  |  | 
Nc1[nH]c(Nc2cc(Cl)cc(Cl)c2)nc2ncnc1-2 | 8 | 40 | 8 | 250 | 16.8
Oc1[nH]c(Nc2ccc(Cl)c(Cl)c2)nc2ncnc1-2 | 12 | 60 | 12 | 330 | 
Nc1nc(Nc2cc(Cl)cc(Cl)c2)nc2c1ncn2COCCO | 7.9 | 1.4 |  |  | 
Oc1cc(Nc2cc(F)cc(Cl)c2)nc(O)n1 | > 200 | > 200 |  |  | 
Oc1cc(Nc2ccc(Cl)c(Cl)c2)nc(O)n1 | 40 | > 200 | 40 | 45 | 
Nc1nc(O)cc(Nc2cc(F)cc(Cl)c2)n1 | > 200 | > 200 |  |  | 
Nc1nc(Cl)cc(Nc2cc(Cl)cc(Cl)c2)n1 | 4.7 | 32 |  |  | 18
Oc1[nH]c(Nc2cc(Cl)cc(Cl)c2)nc2ncnc1-2 | 33 | 400 | 33 | 140 | 56
Nc1[nH]c(Nc2ccc(Cl)c(Cl)c2)nc2ncnc1-2 | 5 | 3.4 |  |  | 
Nc1nc(Cl)cc(Nc2ccc(Cl)c(Cl)c2)n1 | 9.1 | 31 | 9.1 | 150 | 8.7
Nc1nc(O)cc(Nc2ccc(Cl)c(Cl)c2)n1 | 25 | 32 | 25 | 360 | 
Oc1cc(Nc2ccc(F)c(Cl)c2)nc(O)n1 | 140 | > 200 |  |  | 
Oc1cc(Nc2ccc(F)c(F)c2)nc(O)n1 | > 200 | > 200 |  |  | 
O=C(O)P(=O)(O)O [FOSCARNET SODIUM] | 15.5 |  |  |  | 
Nc1nc2c(ncn2COC(CO)CO)c(=O)[nH]1 [GANCICLOVIR] | 0.5 | 7 |  |  | 2.1
